Results as given in ChEMBL document CHEMBL2417536, “New pyridazine-fluorine derivatives: synthesis, chemistry and biological activity. Part II” (2013).
Values after ≈ are worked out from the molar mass of the structure shown.

Assays:
Staphylococcus aureus [1] = assay: Antibacterial activity against Staphylococcus aureus ATCC 25923 assessed as growth inhibition at 4 mg/disc after 24 hrs by disc diffusion assay; type: functional
Procedure, shortened: (§1)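 Disc diffusion. Suspension at 0.5 McFarland mixed 1/10 into Mueller Hinton agar. 5 mm sterile filter-paper discs, set in stainless steel cylinders, moistened with compound in chloroform at 4 mg/disc. Plates incubated 24 h at 30 °C; inhibition zone diameter (mm, mean) measured.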

Escherichia coli [2] = assay: Antibacterial activity against Escherichia coli ATCC 25922 assessed as growth inhibition at 4 mg/disc after 24 hrs by disc diffusion assay; type: functional; procedure, shortened: as §1
Bacillus subtilis [3] = assay: Antibacterial activity against Bacillus subtilis assessed as growth inhibition at 4 mg/disc after 24 hrs by disc diffusion assay; type: functional; procedure, shortened: as §1
Kocuria rhizophila [4] = assay: Antibacterial activity against Sarcina luteus ATCC 9341 assessed as growth inhibition at 4 mg/disc after 24 hrs by disc diffusion assay; type: functional, DC2201; procedure, shortened: as §1
Candida albicans = assay: Antifungal activity against Candida albicans ATCC 10231 assessed as growth inhibition at 4 mg/disc after 48 hrs by disc diffusion assay; type: functional
Procedure, shortened: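 Candida albicans suspension at 0.5 McFarland mixed 1/10 into Sabouraud agar. 5 mm filter-paper discs in steel cylinders, loaded with compound in chloroform at 4 mg/disc; nystatin control at 100 µg/disc. Incubated 48 h at 28 °C; inhibition zone diameter (mm) measured.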

Pseudomonas aeruginosa [5] = assay: Antibacterial activity against Pseudomonas aeruginosa ATCC 27853 assessed as growth inhibition at 4 mg/disc after 24 hrs by disc diffusion assay; type: functional; procedure, shortened: as §1
Kocuria rhizophila [6] = assay: Antibacterial activity against Sarcina luteus ATCC 9341 assessed as growth inhibition after 24 hrs by broth microdilution assay; type: functional; conditions: DC2201, 24 h
Procedure, shortened: (§2)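 Broth microdilution in Mueller Hinton broth. Inoculum adjusted to 0.5 McFarland. Compounds dissolved in 50% DMSO at 250 mg/mL (stock), then two-fold serial dilutions over 250 to 0.12 mg/mL. Further broth plus 5 µL inoculum added per well. Incubated 24 h at 37 °C, screened twice per organism. MIC is the lowest concentration with no visible growth; chloramphenicol MIC expressed in µg/mL.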

Bacillus subtilis [7] = assay: Antibacterial activity against Bacillus subtilis assessed as growth inhibition after 24 hrs by broth microdilution assay; type: functional; procedure, shortened: as §2
Staphylococcus aureus [8] = assay: Antibacterial activity against Staphylococcus aureus ATCC 25923 assessed as growth inhibition after 24 hrs by broth microdilution assay; type: functional; conditions: ATCC 25923, 24 h; procedure, shortened: as §2
Staphylococcus aureus [9] = assay: Antibacterial activity against Staphylococcus aureus ATCC 25923 assessed as growth inhibition at 30 ug/disc after 24 hrs by disc diffusion assay; type: functional; conditions: ATCC 25923, 24 h, read-out: DIZ
Procedure, shortened: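 Disc diffusion. A 0.5 McFarland bacterial suspension was mixed 1/10 with Mueller Hinton agar. Sterile 5 mm filter paper discs, set in sterile steel cylinders, were loaded at 30 µg/disc (the reference antibiotic dose; test compounds were 4 mg/disc in chloroform). Plates were incubated 24 h at 30 °C, and the inhibition zone diameter (mm, mean) was measured.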

Pseudomonas aeruginosa [10] = assay: Antibacterial activity against Pseudomonas aeruginosa ATCC 27853 assessed as growth inhibition at 30 ug/disc after 24 hrs by disc diffusion assay; type: functional; conditions: ATCC 27853, 24 h, read-out: DIZ
Procedure, shortened: (§3)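 Chloramphenicol control discs at 30 µg/disc on Mueller Hinton agar seeded 1/10 with 0.5 McFarland suspension. Incubated 24 h at 30 °C; inhibition zone diameter (mm) read.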

Kocuria rhizophila [11] = assay: Antibacterial activity against Sarcina luteus ATCC 9341 assessed as growth inhibition at 30 ug/disc after 24 hrs by disc diffusion assay; type: functional; conditions: DC2201, 24 h, read-out: DIZ; procedure, shortened: as §3
Escherichia coli [12] = assay: Antibacterial activity against Escherichia coli ATCC 25922 assessed as growth inhibition at 30 ug/disc after 24 hrs by disc diffusion assay; type: functional; conditions: ATCC 25922, 24 h, read-out: DIZ; procedure, shortened: as §3
Bacillus subtilis [13] = assay: Antibacterial activity against Bacillus subtilis assessed as growth inhibition at 30 ug/disc after 24 hrs by disc diffusion assay; type: functional; conditions: read-out: DIZ; procedure, shortened: as §3

Row | SMILES | diameter of the inhibition zone (DIZ) (Staphylococcus aureus [1]) | diameter of the inhibition zone (DIZ) (Escherichia coli [2]) | diameter of the inhibition zone (DIZ) (Bacillus subtilis [3]) | diameter of the inhibition zone (DIZ) (Kocuria rhizophila [4]) | diameter of the inhibition zone (DIZ) (Candida albicans) | diameter of the inhibition zone (DIZ) (Pseudomonas aeruginosa [5]) | MIC (Kocuria rhizophila [6]) | MIC (Bacillus subtilis [7]) | MIC (Staphylococcus aureus [8]) | zone of inhibition at 30 µg/disc (Staphylococcus aureus [9]) | zone of inhibition at 30 µg/disc (Pseudomonas aeruginosa [10]) | zone of inhibition at 30 µg/disc (Kocuria rhizophila [11]) | zone of inhibition at 30 µg/disc (Escherichia coli [12]) | zone of inhibition at 30 µg/disc (Bacillus subtilis [13])
1 | O=C(OCC(F)(F)F)[C@H]1C[C@H](C(=O)c2ccc(Cl)cc2)N2N=CC=C[C@@H]12 | 30 mm | 35 mm | 33 mm | 58 mm | 37 mm | 20 mm | – | – | – | – | – | – | – | –
2 | Cc1ccc(C(=O)[C@H]2C[C@H](C(=O)OCC(F)(F)F)[C@@H]3C=CC=NN23)cc1 | 30 mm | 28 mm | 39 mm | 59 mm | 30 mm | 20 mm | 110 µg/mL (≈ 300 µM) | 180 µg/mL (≈ 491 µM) | 3800 µg/mL (≈ 10400 µM) | – | – | – | – | –
3 | CCOC(=O)[C@H]1[C@H](C(F)(F)F)[C@@H]2C=CC=NN2[C@H]1C(=O)c1ccc(F)cc1 | 28 mm | 31 mm | 38 mm | 58 mm | 29 mm | 21 mm | – | – | – | – | – | – | – | –
4 | CCOC(=O)[C@H]1[C@H](C(F)(F)F)[C@@H]2C=CC=NN2[C@H]1C(=O)c1ccc(C)cc1 | 29 mm | 27 mm | 38 mm | 61 mm | 31 mm | 21 mm | 90 µg/mL (≈ 237 µM) | 200 µg/mL (≈ 526 µM) | 4200 µg/mL (≈ 11000 µM) | – | – | – | – | –
5 | CCOC(=O)c1c(C(F)(F)F)c2cccnn2c1C(=O)c1ccc(F)cc1 | 30 mm | 34 mm | 31 mm | 41 mm | 29 mm | 16 mm | – | – | – | – | – | – | – | –
6 | CCOC(=O)c1c(C(F)(F)F)c2cccnn2c1C(=O)c1ccc(Cl)cc1 | 29 mm | 42 mm | 38 mm | 44 mm | 26 mm | 18 mm | – | – | – | – | – | – | – | –
7 | CCOC(=O)c1c(C(F)(F)F)c2cccnn2c1C(=O)c1ccc(C)cc1 | 49 mm | 40 mm | 36 mm | 60 mm | 32 mm | 19 mm | 100 µg/mL (≈ 266 µM) | 220 µg/mL (≈ 585 µM) | 160 µg/mL (≈ 425 µM) | – | – | – | – | –
8 | O=C(OCC(F)(F)F)[C@H]1C[C@H](C(=O)c2ccc(F)cc2)N2N=CC=C[C@@H]12 | 28 mm | 26 mm | 31 mm | 55 mm | 27 mm | 19 mm | – | – | – | – | – | – | – | –
9 | O=C(N[C@H](CO)[C@H](O)c1ccc([N+](=O)[O-])cc1)C(Cl)Cl [CHLORAMPHENICOL] | – | – | – | – | – | – | 0.25 µg/mL (≈ 0.774 µM) | 0.25 µg/mL (≈ 0.774 µM) | 0.25 µg/mL (≈ 0.774 µM) | 25 mm | 19 mm | 30 mm | 29 mm | 25 mm
